Legend:
Nucleic Acid [1] = test: Binding affinity to HSP90A quadruplex DNA assessed as change in melting temperature at 1 uM by FRET melting assay; type: nucleic-acid assay; conditions: Homo sapiens
Summary of the method: (§1)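 FAM/TAMRA dual-labelled oligonucleotides diluted to 400 nM in 60 mM potassium cacodylate pH 7.4. Annealed at 95 °C for 10 min, then cooled to RT over 3–3.5 h. Compound diluted from a 1 mM stock (10% DMSO/90% 1 mM HCl) to 2× in buffer and mixed 1:1 with DNA. Fluorescence read every 0.5 °C over 30–100 °C with a 30 s hold. ΔTm from curve fitting; triplicate.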

Nucleic Acid [2] = test: Binding affinity to HSP90A quadruplex DNA assessed as change in melting temperature at 2 uM by FRET melting assay; type: nucleic-acid assay; conditions: Homo sapiens; summary of the method: as §1
Nucleic Acid [3] = test: Binding affinity to double stranded DNA assessed as change in melting temperature at 2 uM by FRET melting assay; type: nucleic-acid assay; summary of the method: as §1
Nucleic Acid [4] = test: Binding affinity to human G4 telomeric quadruplex DNA assessed as change in melting temperature at 2 uM by FRET melting assay; type: nucleic-acid assay; summary of the method: as §1
Nucleic Acid [5] = test: Binding affinity to double stranded DNA assessed as change in melting temperature at 1 uM by FRET melting assay; type: nucleic-acid assay; summary of the method: as §1
Nucleic Acid [6] = test: Binding affinity to HSP90B quadruplex DNA assessed as change in melting temperature at 2 uM by FRET melting assay; type: nucleic-acid assay; conditions: Homo sapiens; summary of the method: as §1
Nucleic Acid [7] = test: Binding affinity to HSP90B quadruplex DNA assessed as change in melting temperature at 1 uM by FRET melting assay; type: nucleic-acid assay; conditions: Homo sapiens; summary of the method: as §1
Nucleic Acid [8] = test: Binding affinity to human G4 telomeric quadruplex DNA assessed as change in melting temperature at 1 uM by FRET melting assay; type: nucleic-acid assay; summary of the method: as §1
[9] = Antiproliferative activity against human 786-O cells after 96 hrs by neubauer haemocytometer analysis; type: functional, cell-based; conditions: 786-0; in the assay text read “sulforhodamine B assay” for “neubauer haemocytometer analysis”
Summary of the method: (§2)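 Cancer lines seeded at 1000–4000 cells/well and WI38 fibroblasts at 6000/well, then grown 24 h. Compound added over a concentration range for 96 h. Cells fixed with 10% TCA (30 min, 4 °C), stained with 0.4% sulforhodamine B (15 min, RT), dye solubilized in 10 mM Tris base, A540 read. Normalized to untreated cells; IC50 interpolated at 50% absorbance. Triplicate.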

A549 = test: Antiproliferative activity against human A549 cells after 96 hrs by neubauer haemocytometer analysis; type: functional, cell-based; conditions: in the assay text read “sulforhodamine B assay” for “neubauer haemocytometer analysis”; summary of the method: as §2
WI-38 = test: Antiproliferative activity against human WI38 cells after 96 hrs by neubauer haemocytometer analysis; type: cell-based; conditions: in the assay text read “sulforhodamine B assay” for “neubauer haemocytometer analysis”; summary of the method: as §2
Nucleic Acid [10] = test: Binding affinity to k-ras quadruplex DNA assessed as change in melting temperature at 2 uM by FRET melting assay; type: nucleic-acid assay; conditions: Homo sapiens; summary of the method: as §1
[11] = Antiproliferative activity against human RCC4 cells after 96 hrs by neubauer haemocytometer analysis; type: functional, cell-based; conditions: in the assay text read “sulforhodamine B assay” for “neubauer haemocytometer analysis”; summary of the method: as §2
Nucleic Acid [12] = test: Binding affinity to human 21-mer telomeric quadruplex F21T DNA assessed as change in melting temperature at 1 uM by FRET melting assay; type: nucleic-acid assay; summary of the method: as §1
Nucleic Acid [13] = test: Binding affinity to c-kit2 quadruplex DNA assessed as change in melting temperature at 2 uM by FRET melting assay; type: nucleic-acid assay; conditions: Homo sapiens; summary of the method: as §1
duplex DNA [14] = test: Binding affinity to duplex DNA assessed as change in melting temperature at 3 uM by FRET melting assay; conditions: Homo sapiens
Nucleic Acid [15] = test: Binding affinity to k-ras quadruplex DNA assessed as change in melting temperature at 1 uM by FRET melting assay; type: nucleic-acid assay; conditions: Homo sapiens; summary of the method: as §1
duplex DNA [16] = test: Binding affinity to duplex DNA assessed as change in melting temperature at 3 uM by FRET melting assay; conditions: Homo sapiens; remark: listed apart in the source
Nucleic Acid [17] = test: Binding affinity to human 21-mer telomeric quadruplex F21T DNA assessed as change in melting temperature at 2 uM by FRET melting assay; type: nucleic-acid assay; summary of the method: as §1
MCF7 = test: Antiproliferative activity against human MCF7 cells after 96 hrs by neubauer haemocytometer analysis; type: functional, cell-based; conditions: in the assay text read “sulforhodamine B assay” for “neubauer haemocytometer analysis”; summary of the method: as §2
MIA PaCa-2 = test: Antiproliferative activity against human MIAPaCa2 cells after 96 hrs by neubauer haemocytometer analysis; type: functional, cell-based; conditions: in the assay text read “sulforhodamine B assay” for “neubauer haemocytometer analysis”; summary of the method: as §2
Nucleic Acid [18] = test: Binding affinity to c-kit2 quadruplex DNA assessed as change in melting temperature at 1 uM by FRET melting assay; type: nucleic-acid assay; conditions: Homo sapiens; summary of the method: as §1
duplex DNA [19] = test: Binding affinity to duplex DNA assessed as change in melting temperature at 3 uM by FRET melting assay; conditions: Homo sapiens; remark: listed apart in the source

Compound | ΔTm (Nucleic Acid [1]) | ΔTm (Nucleic Acid [2]) | ΔTm (Nucleic Acid [3]) | ΔTm (Nucleic Acid [4]) | ΔTm (Nucleic Acid [5]) | ΔTm (Nucleic Acid [6]) | ΔTm (Nucleic Acid [7]) | ΔTm (Nucleic Acid [8]) | other results
CC(C)N(Cc1ccc(-c2ncc(-c3cccc(-c4cnc(-c5ccc(CN(C(C)C)C(C)C)cc5)o4)c3)o2)cc1)C(C)C | 8 °C | 8 °C | 1 °C | 2 °C | 1 °C | 9 °C | 8 °C | < 2 °C | –
CN1CCN(CCc2ccc(-c3ncc(-c4cccc(-c5cnc(-c6ccc(CCN7CCN(C)CC7)cc6)o5)c4)o3)cc2)CC1 | 14 °C | 23 °C | 0 °C | 2 °C | 0 °C | 7 °C | 2 °C | < 2 °C | IC50 [9]: 1.33 µmol; IC50 (A549): 1.02 µmol; IC50 (WI-38): 2.59 µmol; ΔTm (Nucleic Acid [10]): 17 °C; IC50 [11]: 0.94 µmol; ΔTm (Nucleic Acid [12]): < 2 °C; ΔTm (Nucleic Acid [13]): 2 °C; ΔTm (duplex DNA [14]): < 1 °C; ΔTm (Nucleic Acid [15]): 7 °C; ΔTm (duplex DNA [16]): < 1 °C; ΔTm (Nucleic Acid [17]): 2 °C; IC50 (MCF7): 1.32 µmol; IC50 (MIA PaCa-2): 1.25 µmol; ΔTm (Nucleic Acid [18]): < 2 °C; ΔTm (duplex DNA [19]): < 1 °C
c1cc(-c2cnc(-c3ccc(CN4CCCC4)cc3)o2)cc(-c2cnc(-c3ccc(CN4CCCC4)cc3)o2)c1 | 7 °C | 14 °C | 0 °C | 6 °C | 0 °C | 4 °C | 2 °C | 2 °C | –
CN1CCN(CCc2ccc(-c3ncc(-c4ccc(-c5cnc(-c6ccc(CCN7CCN(C)CC7)cc6)o5)cc4)o3)cc2)CC1 | – | < 5 °C | – | – | – | < 5 °C | – | – | ΔTm (Nucleic Acid [10]): < 5 °C; ΔTm (Nucleic Acid [13]): < 5 °C; ΔTm (Nucleic Acid [17]): < 5 °C
c1cc(-c2cnc(-c3ccc(OCCCN4CCCC4)cc3)o2)cc(-c2cnc(-c3ccc(OCCCN4CCCC4)cc3)o2)c1 | 7 °C | 14 °C | 0 °C | < 2 °C | 0 °C | 6 °C | 2 °C | < 2 °C | –
c1cc(-c2cnc(-c3cccc(CN4CCCCC4)c3)o2)cc(-c2cnc(-c3cccc(CN4CCCCC4)c3)o2)c1 | 5 °C | 8 °C | 1 °C | < 2 °C | 1 °C | 6 °C | 3 °C | < 2 °C | –
c1cc(-c2cnc(-c3ccc(OCCN4CCCC4)cc3)o2)cc(-c2cnc(-c3ccc(OCCN4CCCC4)cc3)o2)c1 | 7 °C | 14 °C | 0 °C | < 2 °C | 0 °C | 6 °C | 2 °C | < 2 °C | –
c1cc(-c2cnc(-c3ccc(CN4CCCCCC4)cc3)o2)cc(-c2cnc(-c3ccc(CN4CCCCCC4)cc3)o2)c1 | 8 °C | 9 °C | 1 °C | 7 °C | 1 °C | 11 °C | 9 °C | 3 °C | –
c1cc(-c2cnc(-c3ccc(OCCCCN4CCCC4)cc3)o2)cc(-c2cnc(-c3ccc(OCCCCN4CCCC4)cc3)o2)c1 | 5 °C | 19 °C | 0 °C | 15 °C | 0 °C | 5 °C | 2 °C | 2 °C | –
c1cc(-c2cnc(-c3ccc(CN4CCOCC4)cc3)o2)cc(-c2cnc(-c3ccc(CN4CCOCC4)cc3)o2)c1 | 6 °C | 6 °C | 0 °C | 2 °C | 0 °C | 6 °C | 5 °C | < 2 °C | –
CN1CCN(Cc2ccc(-c3ncc(-c4cccc(-c5cnc(-c6ccc(CN7CCN(C)CC7)cc6)o5)c4)o3)cc2)CC1 | 7 °C | 16 °C | 0 °C | 2 °C | 0 °C | 12 °C | 3 °C | < 2 °C | –
